Article PMC5871537 (Molecular pharmaceutics, 2017)
Several values for one entry are separate records, joined by “and”; a condition that tells them apart may be missing. Identical values can stand only once. Values belong to the compound of their own block, whether it stands above or below them.

Assays:
[1] = target: Hb A (Homo sapiens, UniProt P69905); test: Time-dependent Hb adduct formation in normal whole blood; format: in vitro ADME; conditions: for Hb modification (residual Hb adduct) at 24 h: normal whole blood, 2 mM compound; for remaining activity at 2000 µM: read-out: remaining activity at 24 h
Method in brief: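 Normal donor whole blood (30% hematocrit) was incubated with 2 mM test compound at 37 °C for 24 h with shaking at 140 rpm. Aliquots taken at 0.5, 1, 2, 4, 6, 8 and 24 h were mixed 1:1 with sodium cyanoborohydride/borohydride mix (50 mM stock) to fix adducts. Samples were stored at −80 °C, then analysed by cation-exchange HPLC as %Hb modified versus time. Peak was found by visual inspection and AUC0–24 by linear trapezoidal rule.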

[2] = tested on: SS cells (homozygous sickle red blood cells); test: Antisickling study; format: cell-based, human; conditions: for inhibition of RBC sickling: hypoxia
Method in brief: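 SS patient blood suspensions (20% hematocrit) were preincubated in air with 0, 1, 2 or 5 mM test compound (final DMSO <2%) at 37 °C for 1 h. They were then held under hypoxia (4% O2/96% N2) at 37 °C for 2 h. Aliquots were fixed in 2% glutaraldehyde without air exposure and scored microscopically for sickled cells. % inhibition was calculated against untreated control. Three biological replicates.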

[3] = cited from earlier work
[4] = target: sickle Hb (Hb S) (Homo sapiens, UniProt P69905); test: Hb adduct formation study; format: cell-based; conditions: SS cells, 20% hematocrit, 2 mM compound, mean ± SD of three experiments
Method in brief: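 SS cell suspensions (20% hematocrit) were incubated with test compound (final DMSO <2%) in air at 37 °C for 1 h, then under 4% O2/96% N2 at 37 °C for 2 h. Cells were PBS-washed and lysed in hypotonic buffer. Clarified hemolysate was run on weak cation-exchange HPLC, and modified Hb S was taken from elution patterns. Three biological replicates, mean ± SD.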

[5] = target: Hb (Homo sapiens, UniProt P69905); test: Incubation of VZHE004 with Hb for 3 days, UPLC-MS analysis; format: physicochemical; conditions: incubated with Hb for 3 days
[6] = at all three concentrations (1, 2 and 5 mM)

Compound: O=Cc1ccc(COc2ccccc2)o1 [5-PMFC, 5-(Phenoxymethyl)-2-furan carbaldehyde]
- Hb modification (residual Hb adduct) at 24 h [1]: ~ 7%
- remaining activity at 2000 µM [1]: ~29%

Compound: O=Cc1ccc(COc2ccc(Cl)cc2)o1 [5-CMFC, 5-((4-chlorophenoxy)methyl)-2-furan carbaldehyde]
- inhibition of RBC sickling [2, 6]: < 10%

Compound: O=Cc1ccc(CO)o1 [5-HMF, 5-hydroxymethyl-2-furfural, reference compound]
- Hb modification (residual Hb adduct) at 24 h [1]: ~ 2% and 1.1%
- remaining activity at 2000 µM [1]: ~8%
- plasma half-life [3]: ~ 1 h

Compound: COP(=O)(OC)OCc1ccc(C=O)o1 [VZHE014, (5-Formylfuran-2-yl)methyl Dimethyl Phosphate]
- modified Hb (%) [4]: 19.7 ± 6.3%
- inhibition of RBC sickling ([2]; 5 mM compound): 43% and ~ 40%

Compound: O=Cc1ccc(COc2ccccc2[N+](=O)[O-])o1 [5-NMFC, 5-((2-nitrophenoxy)methyl)-2-furan carbaldehyde]
- inhibition of RBC sickling [2, 6]: < 10%
- Hb modification (residual Hb adduct) at 24 h [1]: ~ 7%
- remaining activity at 2000 µM [1]: ~29%

The next lines start with results.

- modified Hb (%) [4]: 50.0 ± 3.0%
Compound: CC(C)(C)OC(=O)OCc1ccc(C=O)o1 [VZHE006, tert-Butyl((5-formylfuran-2-yl)methyl) Carbonate]
- fold antisickling potency over the other three esters and 5-HMF ([2]; 2 mM compound): roughly 3 fold
- inhibition of RBC sickling ([2]; 5 mM compound): > 95%

- modified Hb (%) [4]: 39.7 ± 8.2%
Compound: CCCOCc1ccc(C=O)o1 [VZHE015, 5-(Propoxymethyl)-2-furan Carboxadehyde]

- modified Hb (%) [4]: 36.4 ± 9.7%
Compound: CC(C)OCc1ccc(C=O)o1 [VZHE016, 5-(Isopropoxymethyl)-2-furan Carboxadehyde]
- inhibition of RBC sickling ([2]; 5 mM compound): < 10%

- modified Hb (%) [4]: 35.3 ± 11.6%
Compound: COCc1ccc(C=O)o1 [VZHE005, 5-(Methoxymethyl)-2-furan Carboxadehyde]

- modified Hb (%) [4]: 40.4 ± 3.9%
Compound: CCOCc1ccc(C=O)o1 [VZHE011, 5-(Ethoxymethyl)-2-furan Carboxadehyde]

- stability against hydrolytic cleavage of the ester (UPLC–MS) [5]: intact
Compound: CC(=O)OCc1ccc(C=O)o1 [VZHE004, (5-Formylfuran-2-yl)methyl Acetate]
